Experimental data as given in article PMC3103189 (Journal of Medicinal Chemistry, 2011).
Marks after values point to notes of the source that are not given here.

Experiments:
[1] = system: E. coli S30 extract system (coupled transcription/translation); type: biochemical; conditions: relative to tetracycline
[2] = system: H. influenzae clinical isolates (n = 11); experiment: MIC50/MIC90 analysis, clinical isolates; type: cell-based, Haemophilus influenzae; conditions: n = 11 clinical isolates
[3] = system: S. pneumoniae clinical isolates (n = 19); experiment: MIC50/MIC90 analysis, clinical isolates; type: cell-based, Streptococcus pneumoniae; conditions: n = 19 clinical isolates
[4] = system: S. aureus ATCC 13709 (Smith); experiment: Mouse septicemia model, IV efficacy; type: in vivo; conditions: IV 1 h postchallenge, survival after 48 h
[5] = system: S. aureus clinical isolates (n = 31); experiment: MIC50/MIC90 analysis, clinical isolates; type: cell-based, Staphylococcus aureus; conditions: n = 31 clinical isolates
[6] = for Clobs / Vzobs: Sprague−Dawley rats, 1 mg/kg IV and 10 mg/kg PO, sterile water
[7] = cited from earlier work
[8] = system: E. coli clinical isolates (n = 20); experiment: MIC50/MIC90 analysis, clinical isolates; type: cell-based, Escherichia coli; conditions: n = 20 clinical isolates
[9] = system: panel of Gram-positive and Gram-negative bacteria; experiment: MIC, summary statements over the panel; type: cell-based; conditions: read-out: MICs for the tetracycline-susceptible strains
How it was run: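 Broth microdilution MIC in liquid medium following CLSI methods. Medium was cation-adjusted Mueller Hinton broth, prepared fresh and held at 4 °C before testing, with defibrinated horse blood added as appropriate. Runs were accepted when comparator antibiotics fell within recommended quality-control ranges for the appropriate ATCC quality-control strains.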

Compound	MIC range H. influenzae [2]	MIC range S. aureus [5]	Clobs [6]	Vzobs [6]	other results
CN(C)[C@@H]1C(O)=C(C(N)=O)C(=O)[C@@]2(O)C(O)=C3C(=O)c4c(O)c(N)nc(F)c4C[C@H]3C[C@@H]12.Cl.Cl [20k, 9-Amino-6-demethyl-6-deoxy-7-fluoro-8-azatetracycline Dihydrochloride]	–	–	–	–	fold more potent than tetracycline in transcription/translation assay [1]: about 2 fold
CN(C)[C@@H]1C(O)=C(C(N)=O)C(=O)[C@@]2(O)C(O)=C3C(=O)c4c(O)c(N)nc(Cl)c4C[C@H]3C[C@@H]12 [20j, 9-Amino-7-chloro-6-demethyl-6-deoxy-8-azatetracycline]	–	–	–	–	fold more potent than tetracycline in transcription/translation assay [1]: about 2 fold
CN(C)[C@@H]1C(O)=C(C(N)=O)C(=O)[C@@]2(O)C(O)=C3C(=O)c4c(O)cccc4[C@@](C)(O)[C@H]3C[C@@H]12 [tetracycline]	–	–	–	–	oral bioavailability in humans [7]: 50−70%
CN(C)[C@@H]1C(O)=C(C(N)=O)C(=O)[C@@]2(O)C(O)=C3C(=O)c4c(O)cncc4C[C@H]3C[C@@H]12.Cl.Cl [20a, 6-Demethyl-6-deoxy-8-azatetracycline Dihydrochloride]	–	–	–	–	MIC [9]: 0.25 to 1 µg/mL

Continued, in another order:

MIC range H. influenzae [2]	MIC range S. aureus [5]	Clobs [6]	Vzobs [6]	Compound	other results
0.063−4 μg/mL	≤0.016−32 μg/mL	15.3 mL/min/kg	4.177 L/kg	CN(C)c1ncc(O)c2c1C[C@H]1C[C@H]3[C@H](N(C)C)C(O)=C(C(N)=O)C(=O)[C@@]3(O)C(O)=C1C2=O.Cl.Cl [20f, 6-Demethyl-6-deoxy-7-(dimethylamino)-8-azatetracycline Dihydrochloride]	MIC range S. pneumoniae [3]: ≤0.016−8 μg/mL; S. aureus PD50 [4]: <0.30 ^b mg/kg
0.25−2 μg/mL	0.063−4 μg/mL	3.37 mL/min/kg	1.256 L/kg	CN(C)CC(C)(C)CNc1nc(Cl)c2c(c1O)C(=O)C1=C(O)[C@]3(O)C(=O)C(C(N)=O)=C(O)[C@@H](N(C)C)[C@@H]3C[C@@H]1C2.Cl [24l, 7-Chloro-6-demethyl-6-deoxy-9-[[3-(dimethylamino)-2,2-dimethylpropyl]amino]-8-azatetracycline Trihydrochloride]	MIC range S. pneumoniae [3]: ≤0.016−0.063 μg/mL; fold lower clearance than the other three compounds ([6]; Sprague-Dawley, rat, in vivo): 5 fold; MIC range E. coli [8]: 0.5−8 μg/mL
0.25−1 μg/mL	≤0.016−1 μg/mL	15.5 mL/min/kg	6.119 L/kg	CN(C)c1cc(NC(=O)CNC(C)(C)C)c(O)c2c1C[C@H]1C[C@H]3[C@H](N(C)C)C(O)=C(C(N)=O)C(=O)[C@@]3(O)C(O)=C1C2=O [tigecycline, reference compound]	MIC range E. coli [8]: 0.125−2 μg/mL
